This is a sample that favours compounds with a hit; in the whole collection about 4.1% have one here.
Kir21 inh = blocks the mouse Kir2.1 inward-rectifier potassium channel; HEK293-Kir2.1, FluxOR thallium flux fluorescence; active compounds read low; 0.85% of 310,000 active; AID 1672; B-score at 10 µM;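 active = fluorescence ratio B-score at or below minus 3 SD of library scores, with starting-brightness B-score within 2 SD, cut at about -4.2 in these data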;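 note: channel flux triggered by added potassium and thallium sulfate stimulus; B-score of peak minus minimum fluorescence over baseline after thallium stimulus; more negative B-score means stronger Kir2.1 block with less thallium influx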
RGS4 pot = RGS4 potentiation or activation; HEK293 M3R/inducible RGS4, carbachol calcium flux Fluo4; active compounds read low; AID 463111; B-score at 10 µM; 0.92% of 310,000 active;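 active = B-score of the integrated calcium signal more than 4 SD below the library mean, with starting fluorescence not abnormally high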;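 note: negative B-score means reduced calcium response which marks RGS4 activation or potentiation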
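Reagent: ECmax carbachol challenge; Test system: M3R-expressing HEK293 line, RGS4 induced by doxycycline; Schedule: overnight RGS4 induction, 30 min dye load 37 °C, 20 min compound RT; Detection: calcium dye Fluo4 fluorescence; Read-out: Agonist-evoked peak-minus-minimum fluorescence over baseline, integrated ratio, B score.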
RGS4 inh = human RGS4 inhibition. HEK293 M3R/RGS4 inducible, Fluo-4 calcium flux; active compounds read high; triggered by carbachol at its EC20. B-score at 10 µM. 0.45% of 310,000 active. AID 463165;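 active = B-score, a plate-corrected calcium signal, over three deviations above library mean, with baseline fluorescence within five deviations of library mean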;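 note: RGS4 expression induced by doxycycline in cells with stable M3 receptor; B-score is computed from the integrated fluorescence ratio over baseline after carbachol; higher B-score means a larger calcium signal and so more RGS4 inhibition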
Target sequence (P49798 whole entry, looked up): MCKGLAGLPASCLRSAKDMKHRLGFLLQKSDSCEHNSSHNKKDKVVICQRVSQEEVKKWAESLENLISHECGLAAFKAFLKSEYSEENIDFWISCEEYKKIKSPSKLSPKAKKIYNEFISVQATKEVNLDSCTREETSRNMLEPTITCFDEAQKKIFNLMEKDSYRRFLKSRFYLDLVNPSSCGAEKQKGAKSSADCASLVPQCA
MrgX1 antag = antagonists of human MrgX1 receptor. Q96LB2. MRGX1-HEK293 calcium flux, Fluo-4, BAM8-22 antagonism; active compounds read low. B-score at 10 µM. 1.3% of 310,000 active;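 active = calcium-response B-score plate-corrected more than 3 library SD below zero, starting fluorescence within 5 deviations, no agonist response on first addition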;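 note: peak minus trough fluorescence over baseline after final BAM8-22 challenge near maximal dose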
Target sequence (Q96LB2 whole entry, looked up): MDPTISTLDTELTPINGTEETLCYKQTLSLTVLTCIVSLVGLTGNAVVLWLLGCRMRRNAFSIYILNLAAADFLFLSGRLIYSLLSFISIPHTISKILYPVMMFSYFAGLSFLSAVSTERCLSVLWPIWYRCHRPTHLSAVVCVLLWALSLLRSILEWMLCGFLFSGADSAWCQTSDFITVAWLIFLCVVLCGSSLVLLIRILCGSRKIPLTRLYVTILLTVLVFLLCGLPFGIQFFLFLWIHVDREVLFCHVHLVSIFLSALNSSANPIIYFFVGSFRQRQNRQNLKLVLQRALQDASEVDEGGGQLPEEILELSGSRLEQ
MrgX1 PAM = allosterically activates human MrgX1 receptor signaling | Q96LB2 | MrgX1-HEK293, Fluo-4 calcium flux, FDSS; active compounds read high | B-score at 10 µM | 0.63% of 310,000 active;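 active = plate-corrected calcium response at least 3 library SD above typical, normal starting fluorescence, not activating the receptor alone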;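 note: compound read alongside a low EC10 to EC30 dose of BAM8-22 agonist; peak minus trough fluorescence over baseline measured at the second addition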
MrgX1 agonist = human MrgX1 receptor agonism, primary screen. Q96LB2. MrgX1-HEK293 cells, Fluo-4 calcium fluorescence, agonist mode; active compounds read high. B-score at 10 µM. 0.44% of 310,000 active. AID 588627;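 active = calcium response B-score plate-corrected fluorescence ratio at least 3 library SD, with starting fluorescence B-score inside 5 SD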
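System – MrgX1-expressing HEK293 cells · Incubation – cells plated overnight, dye loaded 0.5 h 37 °C, 0.5 h room temperature · Technique – kinetic Fluo-4 NW fluorescence of intracellular calcium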
RGS4 inh valid = RGS4 inhibitor validation; calcium response, % at 10 µM; 65% of 1,700 active; HEK293 M3R/RGS4, carbachol calcium Fluo-4 fluorescence; carbachol added at its EC20; 0 = buffer wells, 100 = carbachol control; shares compounds with RGS4 inh;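 active = duplicate-averaged calcium response above the buffer-only control mean plus 5 SD of those controls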;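 note: integrated fluorescence ratio F max minus min over baseline F0; higher response in RGS4-induced cells means RGS4 inhibition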
M3R Ca ctr = non-induced cell nonspecific activity of RGS4 inhibitors | HEK293 M3R non-induced, carbachol calcium Fluo-4; submaximal (EC20) carbachol stimulus; buffer wells 0%, carbachol control wells 100% | 20% of 1,900 active | shares compounds with RGS4 inh | AID 493000 | activity (percent), % at 10 µM; call rule not given here;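 note: RGS4 induction absent so cells express M3R without RGS4; higher means more calcium signal and flags a non-specific hit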
M3R basal Ca ctr = second RGS4 inhibitor counter-screen in uninduced cells lacking carbachol; HEK293 M3R/RGS4 non-induced, Fluo-4 calcium, no carbachol; normalised: buffer wells 0%, carbachol wells 100%; shares compounds with RGS4 inh; 22% of 1,900 active; calcium response (agonist-mode artifact), % at 10 µM;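 active = duplicate-averaged calcium rise in uninduced cells above buffer wells' mean plus 5 SD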
Numbers without * were called inactive; i = inactive; . = no result shown.

SMILES	Kir21 inh	RGS4 pot	RGS4 inh	MrgX1 antag	MrgX1 PAM	MrgX1 agonist	RGS4 inh valid	M3R Ca ctr	M3R basal Ca ctr
Cc1ccc(C(C(=O)NC2CCCCC2)N(C(=O)Cc2c[nH]c3ccccc23)c2ccccc2)o1 (stereo unspecified)	-0.82	i	i	i	i	i	.	.	.
CN(C)C=NC(=O)c1ccc(N2CCN(c3ncc(C(F)(F)F)cc3Cl)CC2)cc1	2.1	i	8.2*	i	i	i	18%*	i	i
S=C1NC[C@H](Cc2ccccc2)N1CCCCC1CCCCC1	0.52	i	i	i	i	i	i	i	i
NC(=O)CC1C(=O)N(c2ccc(Cl)cc2)C(=S)N1NC(=O)c1cccc(F)c1 (stereo unspecified)	-0.04	i	i	i	i	i	.	.	.
O=C(CN1C(=O)COc2ccccc21)NC1CCCC1	2.7	i	i	i	i	i	.	.	.
CCCN1C(=O)/C(=C\c2ccncc2)SC1=Nc1ccccc1	0.58	i	i	i	i	i	.	.	.
Cn1c(Cc2ccccc2)nnc1SCC(=O)NC1CCCCC1	0.18	i	i	i	i	i	.	.	.
COc1cc(/C=C2\S/C(=N/S(=O)(=O)c3ccc(C)cc3)NC2=O)c([N+](=O)[O-])cc1OC	0.72	i	i	i	i	i	i	38%*	i
Cc1ccc(-c2cc(-c3ccc(Cl)cc3)c(C#N)c(N)n2)o1	-4.5*	i	6.3*	i	i	i	5.0%*	i	12%*
Cc1cccc(N2CCN(C(=O)c3ccc4c(c3)OCCO4)CC2)c1C	-0.01	i	i	i	i	i	.	.	.
COc1cccc(/C=N/NC(=O)CSc2ccccc2C)c1OC	-0.76	i	i	i	i	i	i	i	i
COC(=O)c1ccc(S(=O)(=O)NCc2ccccn2)n1C	1.3	i	i	i	i	i	.	.	.
CCOC(=O)[C@@H]1[C@H]2COc3ccccc3[C@@H]2N2C(=O)N(c3cccc(Cl)c3)C(=O)[C@@]12C	-0.07	i	i	i	i	i	i	i	i
COc1ccc(/C=C2/SC(=S)N(Cc3ccccc3)C2=O)cc1O	-0.7	i	5*	i	i	i	24%*	i	20%*
COc1ccc(/C=C2/S/C(=N/S(=O)(=O)Cc3ccccc3)NC2=O)cc1OC	-0.04	i	7.8*	i	i	i	20%*	48%*	i
O=C(NCc1cc([N+](=O)[O-])ccc1O)c1cccnc1Sc1ccccc1	0.74	i	i	i	i	i	.	.	.
O=C(CN1CCN(c2ccc(O)cc2)CC1)NC(c1ccccc1)c1ccccc1	0.45	i	13*	i	i	i	i	i	i
N#Cc1c(N)nc(SCc2ccccn2)c(C#N)c1-c1cccs1	0.75	i	4.7*	i	i	i	9.0%*	42%*	i
COC(=O)c1ccc(COc2ccccc2/C=C(\C#N)C(=O)Nc2c(C)cc(C)cc2C)cc1	0.47	i	i	i	i	i	i	i	i
Cc1ccc(CNCC(O)(c2ccccc2)c2ccc(Cl)cc2)cc1 (stereo unspecified)	-2.8	i	i	.	.	.	.	.	.
COc1ccccc1OC(=O)c1ccc2nsnc2c1	0.55	i	i	i	i	i	.	.	.
O=c1c2ccccc2nc(N/N=C/c2c(O)ccc3ccccc23)n1O	0.44	i	8.4*	i	i	i	40%*	44%*	i
CCCCCCOc1ccc(N2C(=O)CC(S/C(N)=N/N=C(\C)c3cccs3)C2=O)cc1 (stereo unspecified)	0.06	i	7.5*	i	i	i	i	i	i
Cc1ccc(C(=O)/C=C/c2ccc3ncccc3c2)cc1	-0.35	i	7.8*	i	i	i	22%*	36%*	i
CC12CCC(C/C1=N/NC(=O)COc1ccccc1Cl)C2(C)C (stereo unspecified)	-1.1	i	i	i	i	i	.	.	.
SMILES	Kir21 inh	RGS4 pot	RGS4 inh	MrgX1 antag	MrgX1 PAM	MrgX1 agonist	RGS4 inh valid	M3R Ca ctr	M3R basal Ca ctr
O=C(O)COc1ccc(/C=C/C(=O)c2ccc3ccccc3c2)cc1	0.18	i	4.8*	i	i	i	i	i	i
O=C(CCN1CCN(c2ccccc2)CC1)c1ccc(Br)cc1	0.31	i	27*	i	i	i	16%*	i	i
CCOc1ccc(NC(=O)CSc2nc(N)c(-c3ccccc3)c(=O)[nH]2)cc1	1.6	i	i	i	i	i	.	.	.
O=c1[nH]c(/C=C/c2ccccc2Cl)c([N+](=O)[O-])c(=O)[nH]1	0.54	i	10*	i	i	i	44%*	42%*	i
CCOC(=O)c1c(O)c2c(n(Cc3ccco3)c1=O)CCCC2	-1.9	i	i	i	i	i	.	.	.
Cc1[nH]nc(N)c1N=Nc1ccc(Br)cc1	0.53	i	17*	i	i	i	20%*	i	i
Nc1nc(Nc2ccc(Cl)cc2)nc2ccccc12	-14*	i	22*	i	i	i	i	i	i
CC1(C)CC(=O)C(C(C2=C(O)CC(C)(C)CC2=O)c2ccco2)C(=O)C1 (stereo unspecified)	-0.28	i	7*	i	i	i	22%*	i	i
O=C(CCN1CCc2ccccc2C1)c1ccc2c(c1)OCCO2	0.02	i	6.7*	i	i	i	20%*	i	14%*
CCOc1ccc(C=NCC(O)c2ccccc2)cc1 (stereo unspecified)	1.9	i	i	i	i	i	.	.	.
CCOc1ccc(NS(=O)(=O)c2ccc(NS(=O)(=O)c3ccc(SC)cc3)cc2)cc1	-0.34	i	5.2*	-4.8*	i	i	13%*	32%*	i
Cc1ccc(NC(=O)CCC(=O)c2cccs2)cc1F	0.04	i	i	i	i	i	.	.	.

High-throughput results from PubChem BioAssay.
